Test results reported in ChEMBL document CHEMBL4431351, “1,2-Benzisoselenazol-3(2H)-one Derivatives As a New Class of Bacterial Urease Inhibitors” (J Med Chem, 2016).
Calls of active or inactive are those of the source. The calls are words filed in the database; no cut-off is given here.

Assays:
[1] = target: T1, Urease subunit alpha/Urease subunit beta (Helicobacter pylori (strain ATCC 700392 / 26695) (Campylobacterpylori), UniProt P69996+P14916); test: Inhibition of recombinant Helicobacter pylori urease expressed in Escherichia coli rosetta DE3 using urea as substrate assessed as transformed cell urea splitting activity preincubated for 2 hrs followed by substrate addition measured after 2 hrs by Berthelot assay
T1 sequence (P69996 whole entry): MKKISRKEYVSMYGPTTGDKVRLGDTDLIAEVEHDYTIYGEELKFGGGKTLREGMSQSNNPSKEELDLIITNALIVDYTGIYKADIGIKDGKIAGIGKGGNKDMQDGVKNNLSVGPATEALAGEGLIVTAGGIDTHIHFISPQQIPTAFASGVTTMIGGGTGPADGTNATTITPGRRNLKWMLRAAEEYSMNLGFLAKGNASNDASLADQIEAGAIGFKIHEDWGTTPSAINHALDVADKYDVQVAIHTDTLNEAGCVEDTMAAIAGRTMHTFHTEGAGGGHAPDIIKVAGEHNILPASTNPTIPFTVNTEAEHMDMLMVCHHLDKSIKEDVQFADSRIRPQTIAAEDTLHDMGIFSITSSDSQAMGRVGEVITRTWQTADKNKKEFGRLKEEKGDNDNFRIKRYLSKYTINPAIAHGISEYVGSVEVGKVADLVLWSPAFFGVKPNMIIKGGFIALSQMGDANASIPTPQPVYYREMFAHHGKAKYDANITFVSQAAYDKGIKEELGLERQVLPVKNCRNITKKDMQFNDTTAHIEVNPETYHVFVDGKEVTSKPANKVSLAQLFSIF
T1 sequence (P14916 whole entry): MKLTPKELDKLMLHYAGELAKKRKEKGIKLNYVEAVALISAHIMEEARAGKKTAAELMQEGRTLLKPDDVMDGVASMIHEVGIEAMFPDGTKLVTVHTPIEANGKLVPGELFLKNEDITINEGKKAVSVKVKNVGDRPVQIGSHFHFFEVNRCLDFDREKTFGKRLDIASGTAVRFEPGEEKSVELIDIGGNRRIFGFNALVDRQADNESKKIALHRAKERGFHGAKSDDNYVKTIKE
How it was run: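 Induced, PBS-washed E. coli Rosetta pGEM::ureOP cells (1×10⁹ cfu/mL) held 2 h with inhibitor in 10 mM PBS. Urea then added to 5 mM. Ammonia in timed aliquots measured by Berthelot assay against an inhibitor-free reference. DMF effect checked. Three repeats.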

Sporosarcina pasteurii [2] = test: Reversible inhibition of Sporosarcina pasteurii CCM 2056 urease using urea as substrate assessed as ammonia levels after 120 mins by fast dilution assay
[3] = target: T1, Urease subunit alpha/Urease subunit beta; test: Inhibition of urease in Helicobacter pylori J99 in Brucella broth using urea as substrate after 2 hrs by Berthelot assay; assay type: protein-complex assay
How it was run: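 H. pylori J99 passaged on blood Columbia agar, microaerophilic, 37°C. Then grown 48 h in Brucella broth with 5% FBS and 1% IsoVitalex, spun once and resuspended in 10 mM PBS pH 7.2 without washing. About 1×10⁷ cfu/mL added to PBS with 5 mM urea and inhibitor. Berthelot ammonia read-out, triplicate.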

[4] = target: T1, Urease subunit alpha/Urease subunit beta; test: Inhibition of urease in Helicobacter pylori J99 in Brucella broth using urea as substrate preincubated for 2 hrs followed by substrate addition measured after 2 hrs by Berthelot assay; assay type: protein-complex assay
How it was run: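 Unwashed H. pylori J99 cells from 48 h Brucella broth culture (5% FBS, 1% IsoVitalex), resuspended in 10 mM PBS pH 7.2, about 1×10⁷ cfu/mL. Cells preincubated 2 h with inhibitor before 5 mM urea was added. Timed aliquots assayed by Berthelot method; three repeats.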

[5] = Steady state inhibition of Sporosarcina pasteurii CCM 2056 urease using urea as substrate assessed as inhibition constant for final enzyme conformation-inhibitor complex by measuring ammonia levels after 120 mins by phenol-hypochlorite method
How it was run: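 S. pasteurii urease (113.5 pM final) added to stirred mixtures with 25 mM urea and varied inhibitor (water or DMF), 3 mM phosphate pH 7.5, 37°C. Ammonia sampled over 120 min by phenol-hypochlorite. Progress curves fitted to integrated slow-binding equation. Ki and Ki* derived using Km and Vmax of uninhibited enzyme.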

[6] = target: T1, Urease subunit alpha/Urease subunit beta; test: Inhibition of recombinant Helicobacter pylori urease expressed in Escherichia coli rosetta DE3 using urea as substrate assessed as transformed cell urea splitting activity after 2 hrs by Berthelot assay
How it was run: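 E. coli Rosetta pGEM::ureOP cells grown in LB with ampicillin at 37°C, induced with 0.75 mM IPTG and 0.75 mM Ni²⁺ for 24 h at 22°C, then washed thrice in PBS. Cells (1×10⁹ cfu/mL final) start the reaction in 10 mM PBS with 5 mM urea and inhibitor. Timed aliquots read by Berthelot; triplicate.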

Sporosarcina pasteurii [7] = test: Competitive inhibition of Sporosarcina pasteurii CCM 2056 urease using urea as substrate assessed as ammonia levels after 120 mins by Lineweaver-Burk plot analysis
How it was run: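 Purified native S. pasteurii urease (113.5 pM final) preincubated with rising inhibitor levels in 3 mM phosphate buffer pH 7.5, 37°C, until equilibrium; urea 1–60 mM then added. Initial rates measured by phenol-hypochlorite ammonia read-out; mode and constants from Lineweaver-Burk plots using at least 5 inhibitor concentrations.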

For `O=C(Oc1ccccc1)c1ccccc1[Se][Se]c1ccccc1C(=O)Oc1ccccc1`, the IC50 [1] was “Not Active”, the “reversible inhibition (qualitative)” value (Sporosarcina pasteurii [2]) was “Active” and the IC50 [3] was “Not Active”. For the same molecule, the IC50 [4] was “Not Active”, the Ki [5] was 528 nM and the IC50 [6] was “Not Active”. For the same molecule, the “competitive inhibition (qualitative call)” value (Sporosarcina pasteurii [7]) was “Active”.
